# Bioassay records: PubChem, several laboratories
# Exocytosis inh = lytic granule exocytosis inhibition | TALL-104 LAMP-1 surface exposure, flow cytometry; cells stimulated with thapsigargin and PMA | inhibition, % at 10 µM | 0.66% of 360,000 active | AID 651702;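 active = inhibition above about 55%, limit read from the data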
# ASAP1 GAP inh = inhibitors of human ASAP1 ArfGAP activity; 0.19% of 360,000 active; AID 624377; inhibition, % at 16.5 µM; ASAP1-stimulated ARF1 GTP hydrolysis, GDP FP detection; Q9ULH1; in the data active = inhibition above about 25%
# Target sequence (Q9ULH1 325-724 limits assumed): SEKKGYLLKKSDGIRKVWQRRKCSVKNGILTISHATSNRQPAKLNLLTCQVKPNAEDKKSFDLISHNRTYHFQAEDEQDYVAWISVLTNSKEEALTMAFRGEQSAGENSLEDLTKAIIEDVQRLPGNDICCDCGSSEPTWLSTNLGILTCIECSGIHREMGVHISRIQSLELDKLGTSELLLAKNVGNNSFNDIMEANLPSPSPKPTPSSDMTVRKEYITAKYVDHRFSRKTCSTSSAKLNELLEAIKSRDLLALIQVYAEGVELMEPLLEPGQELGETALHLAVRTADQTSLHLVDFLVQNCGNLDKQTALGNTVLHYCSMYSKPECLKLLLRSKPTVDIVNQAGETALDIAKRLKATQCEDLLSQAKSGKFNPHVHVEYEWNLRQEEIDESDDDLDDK
# ARFGAP1 inh = inhibits rat ARF GTPase activating protein 1; Arfgap1-stimulated ARF1 GTP hydrolysis, GDP FP detection; inhibition, % at 16.5 µM; 0.26% of 360,000 active;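 active = inhibition above a per-plate limit, mean inhibition of low control wells plus 3 SD, cut at about 25% in these data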
#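 material = rat Arfgap1 catalytic domain, aa 1-136 | also added = human ARF1(Δ1-17)-GTP substrate | compound dosing = one concentration, 16.5 µM, DMSO 1.26% | times = GTP hydrolysis reaction 2 h at 25 °C | measured by = FP, GDP Alexa 633 tracer displaced from anti-GDP antibody, 620/688 nm | evaluation = percent inhibition of Arfgap1-stimulated GTP hydrolysis | replication = single well per compound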
# V-ATPase pH = yeast V-ATPase proton transport regulation by pHLuorin; S. cerevisiae, pHLuorin cytosolic pH fluorescence; response, % at 10 µM; 0.37% of 350,000 active; in the data active = response mostly above about 7.3%, no sharp cut-off; inactive = mostly below about 5.4%; note: actives read high
# CendR NRP1 mod = alters CendR peptide binding to human NRP-1. 0.85% of 360,000 active. O14786. inhibition, % at 25 µM. FAM-RPARPAR peptide binding to NRP-1, fluorescence polarization;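 active = inhibition or corrected inhibition above about 18%, plus a signal ratio from 0.5 to 1.5, limit read from the data, passing the limit was not always enough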
# Numbers stand for hits; . = inactive; / = no result shown. Hits are enriched below; roughly 2.2% of the tested compounds scored in any of these assays.
SMILES,Exocytosis inh,ASAP1 GAP inh,ARFGAP1 inh,V-ATPase pH,CendR NRP1 mod
Cc1cn([C@H]2C[C@H](O)[C@@H](CCC(=O)NCc3cccc4ccccc34)O2)c(=O)[nH]c1=O,.,.,.,/,.
O=C(NC1CC1)C1=C[C@@H](c2ccc3c(c2)OCO3)C[C@@H](OCCCCO)O1,.,.,.,.,27.7
Nc1ccn([C@@H]2O[C@H](C(=O)N3CCN(C(=O)N4CCCCC4)CC3)[C@@H](O)[C@H]2O)c(=O)n1,/,.,.,/,/
CC1=Nc2ccccc2N=C(NC(=O)CSC(=S)N2CCCCC2)C1c1ccccc1 (configuration not stated),.,.,.,.,36.7
COc1ccccc1CNS(=O)(=O)c1ccc(F)cc1Br,/,.,.,/,/
CC(C)c1ccc(N2C(=O)CC(Sc3ncccn3)C2=O)cc1 (configuration not stated),.,.,.,.,.
O=C(CCN1C(=O)C2C3C=CC(C4CC34)C2C1=O)Oc1ccc(Br)cc1 (configuration not stated),.,.,.,13.1,.
CCOc1ccccc1C(=O)N[C@H](C(=O)Nc1nc2c(s1)CCCC2)C(C)C,.,.,.,.,.
COc1ccccc1N1CCN(C2CCCN(C(=O)CN3CCCCC3=O)C2)CC1 (configuration not stated),.,.,.,.,20
N#C/C(=C\Nc1ccccc1O)c1nc2ccccc2o1,86,.,.,.,.
O=[N+]([O-])c1ccc(N2CCN(Cc3ccccc3)CC2)c(S(=O)(=O)N2CCOCC2)c1,.,.,.,.,30.3
COCCNc1nc(C)cc(-c2cc(-c3ccc(Cl)cc3)on2)n1,.,.,.,.,.
CC1(C)NC(=O)N(CC(=O)OCC(=O)N2CCN(S(=O)(=O)c3ccccc3)CC2)C1=O,.,.,.,.,.
CCOCCCNC(=O)/C(C#N)=C/c1ccc(Cl)c([N+](=O)[O-])c1,66,.,.,.,.
COc1ccc(CNC(=O)c2cccc(NC3=NC4CS(=O)(=O)CC4S3)c2)cc1 (configuration not stated),.,.,.,19,.
CCCCc1cn([C@@H](CCCCN)C(=O)N2CCNCC2)nn1,.,.,.,.,22
O=C(COC(=O)Cc1cccs1)NCc1ccc(F)cc1,.,.,.,.,25
O=C(NCc1cccnc1)c1cccc(S(=O)(=O)N2CCOCC2)c1,.,.,.,15,.
NC(=O)c1c(N)[nH]c(C(=O)c2ccccc2)c1-c1ccc2c(c1)OCO2,/,.,.,/,/
Cc1ccccc1NC(=O)Cc1nnc(SCC(=O)NC2=NCCS2)n1C,.,.,.,.,.
O=C(c1cccc(S(=O)(=O)N2CCCCC2)c1)N1CCc2ccccc21,.,.,.,.,32
Cc1ccc(CNC(=O)CCNS(=O)(=O)c2ccc3c(c2)c(=O)n(C)c(=O)n3C)cc1,.,.,.,.,.
c1ccc(-c2nc(C3CCCCC3)c3ccccc3n2)cc1,.,.,.,.,.
O=C1C=CC2(C=C1)O[C@H](Cc1ccccc1)[C@@H](Cc1ccccc1)O2,98,.,.,.,.
C[C@H](O)[C@@H]1CN2CCc3ccc(-c4ccc5c(c4)OCO5)cc3[C@@H]2C[C@@H]1N(C)Cc1ccccc1,/,.,.,/,/
SMILES,Exocytosis inh,ASAP1 GAP inh,ARFGAP1 inh,V-ATPase pH,CendR NRP1 mod
COCCNc1nc(-c2cc(-c3ccccc3)on2)cc(C(C)C)n1,.,.,.,.,26
C#CCNC(=O)C[C@H]1C[C@@]2(C(=O)OC)C(=C[C@H](COCc3ccccc3)O[C@@H]2C)N(CCC2=CCCCC2)C1=O,/,.,.,/,/
CC1CN(C(=O)c2ccc(CNS(=O)(=O)c3cccc(Cl)c3)cc2)CC(C)O1 (configuration not stated),.,.,.,.,28
Cc1cc2c(nc1C)CCCN2S(=O)(=O)c1cccs1,/,.,.,/,/
CCCCC(=O)N/N=C/c1sccc1C,.,.,.,.,.
O=C(N[C@H](C(=O)N1CCC[C@H]1C(=O)NC1CCCC1)C1CCCCC1)c1ccccn1,/,.,.,/,/
CCOc1ccccc1-c1ccc(C(=O)NCc2ccccc2)o1,.,.,.,.,27.3
CCCCNC(=S)N1CCn2cccc2C1c1ccc(F)cc1 (configuration not stated),.,.,.,.,.
COc1ccc(C[C@@H]2OC3(C=CC(=O)C=C3)O[C@H]2Cc2ccc(OC)cc2)cc1,96,/,/,.,.
COCc1nnc(NC(=O)C(C)C)s1,.,.,.,.,26
O=C(COC(=O)C1CCC1)Nc1ncc(Cl)cc1Cl,.,.,.,.,.
Cc1ccc2c(CN(C)Cc3ccc(Cl)cc3)cc(=O)oc2c1,.,.,.,.,.
